A value given as a limit tells only on which side of the number the result lay.

The subject of data set [1] is FAAH. The following applies: read-out: IC50 to FAAH in vitro; cited from earlier work.
Data set [2] has as its system triacylglycerol hydrolase (TGH). The conditions noted are these: relative to FAAH; cited from earlier work.
For data set [3], the system named is hydrolytic enzyme KIAA1363. The following applies: relative to FAAH; cited from earlier work.
The conditions of data set [4]: cited from earlier work.
Data set [5] can be described thus: Lipophilicity, n-octanol/PBS liquid-liquid partition. The class given is physicochemical. The conditions noted are these: pH 7.4. The procedure, abridged:
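Radiolabelled test compound (~150,000 cpm) shaken with n-octanol (3.0 g) and 0.1 M sodium phosphate-buffered saline pH 7.40 (3.0 g): vortexed 3 min at room temperature, centrifuged 3500 rpm 5 min. Weighed aliquots of each phase gamma-counted. Remaining organic layer repartitioned until logD values were consistent. LogD = log[(cpm/g octanol)/(cpm/g PBS)]. Triplicate.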

A short description of data set [6]: Whole body biodistribution in mice. The class given is in vivo, ddY mice. The conditions noted are these: for Distribution of radioactivity, blood / Distribution of radioactivity, brain / Distribution of radioactivity, heart / Distribution of radioactivity, kidneys / Distribution of radioactivity, liver / Distribution of radioactivity, lungs / Distribution of radioactivity, muscle / Distribution of radioactivity, small intestine / Distribution of radioactivity, spleen / Distribution of radioactivity, testes: mean ± SD, n = 3. The procedure, abridged: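 Male ddY mice (7 weeks, 34–36 g) given tracer in saline (2 MBq, 0.03 nmol/200 μL) via tail vein. Three mice killed at each time point: 1, 5, 15, 30 and 60 min. Blood, brain, heart, lung, liver, spleen, kidneys, small intestine with contents, muscle and testes removed and weighed. Tissues gamma-counted with decay correction. Uptake expressed as %ID/g wet tissue.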

Data set [7] is described as follows: PET imaging in rats, brain uptake. The class given is in vivo, Sprague-Dawley rats. The procedure, abridged: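 Male Sprague-Dawley rats (7 weeks, 210–230 g) under isoflurane (5% induction, 1–2% maintenance). Tail-vein catheter used to inject tracer (40–51 MBq, 0.7–1 nmol/200 μL). Scans: 90 min 3D list mode, 350–750 keV, binned 1 min × 4, 2 min × 8, […]. Filtered back-projection. ROIs on whole brain, cerebral cortex and cerebellum. Decay-corrected SUV from injected activity and body weight. n = 3.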

Data set [8] has as its target T1, FAAH (Rattus norvegicus, UniProt P97612).
T1 sequence (P97612 1-579): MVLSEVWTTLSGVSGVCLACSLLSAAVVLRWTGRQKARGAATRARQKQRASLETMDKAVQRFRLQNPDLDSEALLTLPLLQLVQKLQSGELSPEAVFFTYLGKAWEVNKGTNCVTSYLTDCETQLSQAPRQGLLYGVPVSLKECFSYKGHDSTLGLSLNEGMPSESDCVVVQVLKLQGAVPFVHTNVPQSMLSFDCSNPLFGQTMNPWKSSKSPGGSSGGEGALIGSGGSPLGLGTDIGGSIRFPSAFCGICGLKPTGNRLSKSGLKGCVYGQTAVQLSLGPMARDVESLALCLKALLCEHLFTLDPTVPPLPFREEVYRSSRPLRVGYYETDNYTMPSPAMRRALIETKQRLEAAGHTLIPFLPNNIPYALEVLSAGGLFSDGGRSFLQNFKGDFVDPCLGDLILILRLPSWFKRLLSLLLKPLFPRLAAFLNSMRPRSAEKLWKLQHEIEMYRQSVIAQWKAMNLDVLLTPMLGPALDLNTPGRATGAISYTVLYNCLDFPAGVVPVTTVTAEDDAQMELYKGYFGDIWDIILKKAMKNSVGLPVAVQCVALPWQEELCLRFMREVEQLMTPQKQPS
Put plainly: PET blocking study with URB597 in rats. The following applies: pretreatment with URB597 3 mg/kg, 30 min iv before injection. The class given is in vivo, Sprague-Dawley rats. The procedure, abridged: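 Blocking arm of the rat brain PET, run in male Sprague-Dawley rats under isoflurane. Unlabelled FAAH inhibitor (3.0 mg/kg, in 300 μL saline with 10% ethanol and 5% Tween 80) given 30 min before the tracer (40–51 MBq, 0.7–1 nmol iv). Dynamic 90 min list-mode scan. Regional brain uptake taken as decay-corrected SUV and compared with baseline. Three rats per condition.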

A short description of data set [9]: Radiometabolite analysis in rat plasma and brain homogenate. The conditions noted are these: 15 min post-tracer injection. The class given is in vivo, Sprague-Dawley rats. The procedure, abridged:
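Sprague-Dawley rats (n = 3) given tracer iv (82 MBq, 1.1 nmol) and killed at 15 min. Plasma separated (15,000 g, 2 min, 4 °C) and deproteinised with equal volume acetonitrile. Brain homogenised in ice-cold acetonitrile/water 1:1 and centrifuged; supernatant recovery >90%. Supernatants run on radio-HPLC (C18, acetonitrile/0.05 M NH4OAc 2:8, 2 mL/min). Parent fraction = parent peak area/total peak area × 100, decay-corrected.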

A further data set has as its system PgP/Bcrp. Briefly: PET imaging in wild-type and PgP/Bcrp knockout mice. The class given is in vivo. A digest of the protocol:
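Male […] mice, wild-type and Abcb1a/1b−/−Abcg2−/− (17–18 weeks), set up in the scanner as for the rat scans. Tracer (18 MBq, 0.12 nmol/100 μL) injected via tail-vein line. Dynamic 3D list-mode acquisition for 60 min (1 min × 4, 2 min × 8, 5 min × 8). Regional time-activity curves taken as SUV, processed as for rats. Three mice per genotype.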

Data set [10] in a line: Stability of formulated tracer. The class given is physicochemical. The conditions noted are these: within 90 min after formulation in saline.

With `COc1ccccc1CCCCCCC(=O)c1ncc(-c2ccccn2)o1` [MPPO, 7-(2-methoxyphenyl)-1-(5-(pyridin-2-yl)oxazol-2-yl)heptan-1-one], the concentration for half-maximal inhibition (IC50) in the data set with FAAH [1] was 10 nM. Further, the “selectivity over triacylglycerol hydrolase (TGH)” value in data set [2] is listed as “greater than 500 fold”. In addition, the “selectivity over hydrolytic enzyme KIAA1363” value in data set [3] was > 10^5 fold.

`O=[11C](NC1CCCCC1)Oc1ccc(O)c(-c2ccccc2)c1` [[^11C]CURB]: the logD7.4 in data set [4] is on record as 2.8.

Consider `[11CH3]Oc1ccccc1CCCCCCC(=O)c1ncc(-c2ccccn2)o1` [[^11C]MPPO, 7-(2-[^11C]methoxyphenyl)-1-(5-(pyridin-2-yl)oxazol-2-yl)heptan-1-one], for which, in data set [5], the logD was 3.43. The compound also showed a brain uptake in [6] (mice biodistribution) of 0.8 SUV. In addition, in [6] (mice, 1 min after injection), the “Distribution of radioactivity, blood” value came to 1.83 ± 0.15 %ID/g; the “Distribution of radioactivity, brain” value is 1.87 ± 0.20 %ID/g; the “Distribution of radioactivity, heart” value stood at 6.89 ± 0.60 %ID/g; the “Distribution of radioactivity, kidneys” value is reported as 12.64 ± 0.56 %ID/g. In [6] (mice, 1 min after injection), the “Distribution of radioactivity, liver” value is 9.78 ± 1.10 %ID/g; the “Distribution of radioactivity, lungs” value is 17.47 ± 3.88 %ID/g; the “Distribution of radioactivity, muscle” value came out at 1.78 ±0.16 %ID/g; the “Distribution of radioactivity, small intestine” value (shortened to “Distribution … small intestine”) is reported as 3.08 ± 0.29 %ID/g. In [6] (mice, 1 min after injection), the “Distribution of radioactivity, spleen” value was determined as 2.28 ± 0.50 %ID/g and the “Distribution of radioactivity, testes” value was found to be 0.44 ± 0.05 %ID/g. Also, in data set [6] (mice, 5 min after injection), the “Distribution of radioactivity, blood” value came to 0.75 ± 0.07 %ID/g; the “Distribution of radioactivity, brain” value is 2.27 ± 0.16 %ID/g; the “Distribution of radioactivity, heart” value amounted to 1.65 ± 0.07 %ID/g; the “Distribution of radioactivity, kidneys” value was found to be 17.17 ± 1.67 %ID/g. Besides, in [6] (mice, 5 min after injection), the “Distribution of radioactivity, liver” value stood at 18.61 ± 2.31 %ID/g; the “Distribution of radioactivity, lungs” value turned out to be 4.88 ± 0.41 %ID/g; the “Distribution of radioactivity, muscle” value is recorded as 1.03 ± 0.09 %ID/g; the “Distribution … small intestine” value is reported as 7.22 ± 0.89 %ID/g. In data set [6] (mice, 5 min after injection), the “Distribution of radioactivity, spleen” value is given as 1.29 ± 0.22 %ID/g and the “Distribution of radioactivity, testes” value is recorded as 0.67 ± 0.02 %ID/g. In addition, in data set [6] (mice, 15 min after injection), the “Distribution of radioactivity, blood” value came out at 0.38 ± 0.03 %ID/g; the “Distribution of radioactivity, brain” value is 1.81 ± 0.09 %ID/g; the “Distribution of radioactivity, heart” value is 0.55 ± 0.01 %ID/g; the “Distribution of radioactivity, kidneys” value was determined as 13.70 ± 0.69 %ID/g. Moreover, in data set [6] (mice, 15 min after injection), the “Distribution of radioactivity, liver” value stood at 20.05 ± 1.43 %ID/g; the “Distribution of radioactivity, lungs” value is reported as 1.20 ± 0.04 %ID/g; the “Distribution of radioactivity, muscle” value was 0.58 ± 0.17 %ID/g; the “Distribution … small intestine” value is 18.54 ± 4.00 %ID/g. Further, in data set [6] (mice, 15 min after injection), the “Distribution of radioactivity, spleen” value is given as 0.60 ± 0.03 %ID/g and the “Distribution of radioactivity, testes” value amounted to 0.59 ± 0.00 %ID/g. Besides, in data set [6] (mice, 30 min after injection), the “Distribution of radioactivity, blood” value is 0.34 ± 0.05 %ID/g; the “Distribution of radioactivity, brain” value was determined as 1.40 ± 0.15 %ID/g; the “Distribution of radioactivity, heart” value was 0.51 ± 0.03 %ID/g; the “Distribution of radioactivity, kidneys” value is 9.55 ± 0.65 %ID/g. In [6] (mice, 30 min after injection), the “Distribution of radioactivity, liver” value is reported as 17.47 ± 1.10 %ID/g; the “Distribution of radioactivity, lungs” value was 1.19 ± 0.18 %ID/g; the “Distribution of radioactivity, muscle” value was determined as 0.50 ± 0.17 %ID/g; the “Distribution of radioactivity, spleen” value is 0.49 ± 0.03 %ID/g. Besides, the “Distribution of radioactivity, testes” value in [6] (mice, 30 min after injection) is on record as 0.48 ± 0.02 %ID/g. Besides, in [6] (mice, 60 min after injection), the “Distribution of radioactivity, heart” value worked out at 0.32 ± 0.03 %ID/g; the “Distribution of radioactivity, kidneys” value is recorded as 6.20 ± 0.70 %ID/g; the “Distribution of radioactivity, liver” value was found to be 13.69 ±0.63 %ID/g; the “Distribution of radioactivity, lungs” value came to 0.64 ± 0.08 %ID/g. For the same compound, in [6] (mice, 60 min after injection), the “Distribution of radioactivity, muscle” value amounted to 0.24 ± 0.04 %ID/g; the “Distribution … small intestine” value was determined as 13.75 ±3.44 %ID/g; the “Distribution of radioactivity, spleen” value is 0.37 ±0.01 %ID/g; the “Distribution of radioactivity, testes” value is on record as 0.30 ± 0.03 %ID/g. For the same compound, the “blood clearance, 1 min/60 min ratio” value in data set [6] (mice, blood radioactivity) stood at 6.1. Moreover, the “brain washout, 5 min/60 min ratio” value in data set [6] (mice, brain radioactivity) was found to be 2.6. For the same compound, the “time of peak radioactivity in brain tissues” value in data set [7] (rat brain PET, after injection) was determined as 1.5 min. Besides, the “highest (peak) radioactivity in cerebellar nuclei” value in [7] (rat brain PET, baseline) is 0.87 SUV. In data set [7] (rat whole brain PET), the “brain washout, 5 min/60 min ratio” value was determined as 5.1 and the “maximum uptake in whole brain” value is 0.65 SUV. On FAAH [8], the “specificity to FAAH in rat brains” value is recorded as “modest”. Moreover, the “metabolism (radioactivity associated with hydrophilic metabolites)” value in [9] (rat brain homogenates) is given as 75%. Moreover, the “metabolism (radioactivity associated with hydrophilic metabolites)” value in [9] (rat plasma) is recorded as 90%. For the same compound, the “peak brain uptake, cerebellum” value in the data set with PgP/Bcrp (PgP/Bcrp KO mice) was 1.04 SUV. Further, in the data set with PgP/Bcrp (PgP/Bcrp KO vs wild type mice), the “ratio of KO/WT in AUC, cerebellum” value is reported as 1.2 and the “ratio of KO/WT in AUC, cerebral cortex” value was 1.2. Moreover, the “substrate for Pgp/Bcrp” value in the data set on PgP/Bcrp (mice, blood-brain barrier) was “not likely a substrate for Pgp/Bcrp”. For the same compound, in the data set with PgP/Bcrp (wild type mice), the “peak brain uptake, cerebellum” value was 0.78 SUV and the “peak brain uptake, cerebral cortex” value worked out at 0.74 SUV. In addition, the radiolysis after formulation entry in data set [10] is listed as “no radiolysis was observed”.

Regarding `O=C(Nc1cccnn1)N1CCC(=Cc2cccc(Oc3ccc(C(F)(F)F)cn3)c2)CC1` [[^11C]PF-04457845], the logD7.4 in data set [4] is reported as 3.48.
